This is an account of results in ChEMBL document CHEMBL1130270, “Design of [R-(Z)]-(+)-alpha-(methoxyimino)-1-azabicyclo[2.2.2]octane-3-acetonitri le (SB 202026), a functionally selective azabicyclic muscarinic M1 agonist incorporating the N-methoxy imidoyl nitrile group as a novel ester bioisostere” (J Med Chem, 1997).

Series [1] is described as follows: Partition coefficient is determined in octanol/buffer solution at pH 12. In kind it is physicochemical.
Series [2] concerns the target T1, Muscarinic acetylcholine receptor M2 (Homo sapiens, UniProt P08172).
T1 sequence (P08172 whole entry): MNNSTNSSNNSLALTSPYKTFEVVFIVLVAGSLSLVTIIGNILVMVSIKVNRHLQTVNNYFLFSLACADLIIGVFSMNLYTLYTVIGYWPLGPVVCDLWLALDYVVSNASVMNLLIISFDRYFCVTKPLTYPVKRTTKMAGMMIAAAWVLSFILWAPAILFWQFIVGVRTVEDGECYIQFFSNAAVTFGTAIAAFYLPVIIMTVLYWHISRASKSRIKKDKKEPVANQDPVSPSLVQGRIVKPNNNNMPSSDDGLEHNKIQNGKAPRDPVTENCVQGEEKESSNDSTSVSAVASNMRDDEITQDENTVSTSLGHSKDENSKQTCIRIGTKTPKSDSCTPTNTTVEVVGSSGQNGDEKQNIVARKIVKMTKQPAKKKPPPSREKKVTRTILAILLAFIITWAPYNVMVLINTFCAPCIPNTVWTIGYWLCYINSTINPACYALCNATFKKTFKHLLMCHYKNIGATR
As to the kind of experiment: In vitro affinity is evaluated, using quinuclidinyl benzilate (QNB) as radioligand in human cloned Muscarinic acetylcholine receptor M2. In short, it runs like this:
(§1)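 Membranes from CHO cells transfected with human m2, m3 or m4 receptors, prepared in 50 mM Tris (pH 7.4 at 37 °C). Displacement of 0.1 nM [3H]QNB; nonspecific binding defined with atropine sulfate. Incubated to equilibrium at 37 °C, ended by rapid vacuum filtration.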

For series [3], the target named is T2, Muscarinic acetylcholine receptor M1 (Homo sapiens, UniProt P11229).
T2 sequence (P11229 whole entry): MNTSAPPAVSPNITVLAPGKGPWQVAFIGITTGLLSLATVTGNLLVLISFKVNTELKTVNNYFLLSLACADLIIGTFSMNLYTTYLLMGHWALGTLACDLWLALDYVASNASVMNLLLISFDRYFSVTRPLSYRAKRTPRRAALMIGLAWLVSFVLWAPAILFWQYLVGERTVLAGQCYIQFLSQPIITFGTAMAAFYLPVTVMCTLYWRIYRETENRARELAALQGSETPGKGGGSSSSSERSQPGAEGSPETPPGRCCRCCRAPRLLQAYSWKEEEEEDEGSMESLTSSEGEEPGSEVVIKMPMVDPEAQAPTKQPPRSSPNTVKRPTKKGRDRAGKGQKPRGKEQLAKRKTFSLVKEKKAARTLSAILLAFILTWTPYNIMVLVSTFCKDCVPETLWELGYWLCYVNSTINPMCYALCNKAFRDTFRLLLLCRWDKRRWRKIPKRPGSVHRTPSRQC
Kind of series: In vitro affinity against human Muscarinic acetylcholine receptor M1 using quinuclidynyl benzylate (QNB).

Series [4] is described as follows: Ratio of 50% fall blood pressure to that of rhythmic slow wave activity in anesthetized rats. The series is classed as functional. In short, it runs like this: (§2)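 Same anaesthetized-rat dosing as above. Ratio of iv dose giving a transient 50% fall in BP (or HR) to the iv dose giving an arecoline-equivalent (0.32 mg/kg) change in hippocampal theta power.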
A short description of series [5]: Ratio of 50% fall in heart rate to that of […] slow wave activity in anesthetized rats. The series is classed as functional. In short, it runs like this:
as §2

Series [6] deals with T3, Muscarinic acetylcholine receptor M4 (Homo sapiens, UniProt P08173).
T3 sequence (P08173 whole entry): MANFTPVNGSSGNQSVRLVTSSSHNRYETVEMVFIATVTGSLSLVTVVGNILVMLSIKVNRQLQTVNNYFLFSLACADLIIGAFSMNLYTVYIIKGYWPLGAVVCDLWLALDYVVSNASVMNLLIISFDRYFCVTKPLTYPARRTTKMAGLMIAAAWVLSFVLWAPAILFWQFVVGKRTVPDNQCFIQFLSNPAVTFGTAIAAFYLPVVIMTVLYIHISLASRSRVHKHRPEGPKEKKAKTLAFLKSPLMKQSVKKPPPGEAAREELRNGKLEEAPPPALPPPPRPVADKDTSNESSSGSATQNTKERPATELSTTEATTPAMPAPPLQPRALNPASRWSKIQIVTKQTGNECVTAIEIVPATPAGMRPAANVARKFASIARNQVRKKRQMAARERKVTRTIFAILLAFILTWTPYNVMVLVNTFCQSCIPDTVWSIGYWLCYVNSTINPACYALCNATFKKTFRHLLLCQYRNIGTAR
As to the kind of experiment: In vitro affinity is evaluated, using quinuclidynyl benzylate (QNB) radioligand in human cloned Muscarinic acetylcholine receptor M4. A digest of the protocol:
as §1

A further series deals with Rattus norvegicus. As to the kind of experiment: Dose producing 50% fall in heart rate in anesthetized rats. In kind it is functional. In short, it runs like this:
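Male Hooded Lister rats (300-380 g) under urethane anaesthesia, 37 °C. Increasing iv doses via femoral vein at 45 min intervals. BP recorded from carotid artery; HR derived from the BP signal. Peak effect within 1 min, expressed as % of predose. Value is the dose giving a transient 50% fall in mean BP or HR; 95% confidence limits.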

Series [7] concerns the target Muscarinic acetylcholine receptor M3 (Homo sapiens, UniProt P20309). Kind of series: In vitro affinity is evaluated, using quinuclidynyl benzylate (QNB)radioligand in human cloned Muscarinic acetylcholine receptor M3. In short, it runs like this: as §1

Sequence of Muscarinic acetylcholine receptor M3 (P20309 whole entry): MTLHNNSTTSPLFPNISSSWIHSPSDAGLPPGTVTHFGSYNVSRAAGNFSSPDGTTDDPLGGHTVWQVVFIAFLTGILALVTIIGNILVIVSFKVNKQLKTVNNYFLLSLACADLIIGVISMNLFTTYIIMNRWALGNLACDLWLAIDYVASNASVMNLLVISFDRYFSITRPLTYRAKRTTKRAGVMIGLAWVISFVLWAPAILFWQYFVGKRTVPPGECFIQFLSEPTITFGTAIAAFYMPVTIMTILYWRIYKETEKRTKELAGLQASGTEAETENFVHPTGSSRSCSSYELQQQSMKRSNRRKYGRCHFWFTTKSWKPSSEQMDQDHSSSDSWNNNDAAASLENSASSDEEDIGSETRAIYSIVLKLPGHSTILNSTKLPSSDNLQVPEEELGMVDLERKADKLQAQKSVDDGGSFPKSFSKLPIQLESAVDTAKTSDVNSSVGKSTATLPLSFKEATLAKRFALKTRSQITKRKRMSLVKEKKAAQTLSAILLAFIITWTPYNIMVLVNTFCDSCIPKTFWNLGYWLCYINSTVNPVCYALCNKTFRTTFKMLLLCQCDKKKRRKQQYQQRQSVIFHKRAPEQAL

Broadly, the logD is the decadic logarithm of the distribution of all forms, ionised or not, between an organic phase and buffer at a given pH. A high value points to a more lipophilic compound. Usually IC50 stands for the concentration needed to halve the response being measured. A lower IC50 goes with greater potency. As usually defined, the ED50 is the dose that gives a 50% effect, or the effect in half of the subjects. Read a low ED50 as an effect at a small dose. In series [1], `CO/N=C(\C#N)C12CCCN(CC1)C2` (stereo not drawn) showed a logD of 1.49. Moreover, the IC50 came out at 31 nM in series [2], 99 nM in series [3], 49 nM in series [6] and 28 nM in series [7]. Also, the Ratio in series [4] was determined as 4; in series [5], 2. In the series with Rattus norvegicus, this compound came in with an ED50 of 0.01 mg/kg.
